Tests used:
Leishmania mexicana [1] = experiment: Antileishmanial activity against axenic amastigote stage of Leishmania mexicana (MNYC/BZ/62/M379) assessed as inhibition of parasite proliferation at 50 uM incubated for 24 hrs by alamar blue dye based fluorescence analysis; assay type: functional
Summary of the method: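 Primary single-point screen at 50 μM, in duplicate. Axenic L. mexicana amastigotes at 4x10⁵ mL⁻¹ incubated with compound 24 h at 33 °C in sealed plates, then alamarBlue for a further 24 h at the same temperature. Viability read by fluorescence at 560/600 nm against amphotericin B (50 μM) and DMSO controls.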

Leishmania mexicana [2] = experiment: Antileishmanial activity against axenic amastigote stage of Leishmania mexicana (MNYC/BZ/62/M379) assessed as induction of parasite killing incubated for 24 hrs by alamar blue dye based fluorescence analysis; assay type: functional; conditions: read-out: ED50 (the source's name)
Summary of the method: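 L. mexicana axenic amastigotes (from promastigotes by pH/temperature shift; Schneider's with 20% HIFBS) at 4x10⁵ mL⁻¹, exposed to three-fold dilutions from 50 μM to 0.21 μM for 24 h at 33 °C in sealed plates. alamarBlue then added for another 24 h, fluorescence read at 560/600 nm. Amphotericin B (50 μM) positive, DMSO negative control. Duplicates on four occasions, EC₅₀ fitted.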

CC1(C)CC[C@]2(C(=O)OCc3ccccc3)CC[C@]3(C)C(=CC[C@@H]4[C@@]5(C)CC[C@H](O)[C@@](C)(CO)[C@@H]5CC[C@]43C)[C@@H]2C1
inhibition at 50 µM (Leishmania mexicana [1]): ≥ 95% | EC50 (Leishmania mexicana [2]): > 50 µM

CC1(C)CC[C@]2(C(=O)OCc3ccccc3[N+](=O)[O-])CC[C@]3(C)C(=CC[C@@H]4[C@@]5(C)CC[C@H](O)[C@@](C)(CO)[C@@H]5CC[C@]43C)[C@@H]2C1
inhibition at 50 µM (Leishmania mexicana [1]): ≥ 95% | EC50 (Leishmania mexicana [2]): > 50 µM

CC1(C)CC[C@]2(C(=O)OCCC3OCCCO3)CC[C@]3(C)C(=CC[C@@H]4[C@@]5(C)CC[C@H](O)[C@@](C)(CO)[C@@H]5CC[C@]43C)[C@@H]2C1
inhibition at 50 µM (Leishmania mexicana [1]): ≥ 95% | EC50 (Leishmania mexicana [2]): > 50 µM

CC1(C)CC[C@]2(C(=O)OCc3ccc([N+](=O)[O-])cc3)CC[C@]3(C)C(=CC[C@@H]4[C@@]5(C)CC[C@H](O)[C@@](C)(CO)[C@@H]5CC[C@]43C)[C@@H]2C1
inhibition at 50 µM (Leishmania mexicana [1]): ≥ 95% | EC50 (Leishmania mexicana [2]): 36.2 µM

CC1(C)CC[C@]2(C(=O)O)CC[C@]3(C)C(=CC[C@@H]4[C@@]5(C)CC[C@H](O[C@@H]6OC[C@H](O)[C@H](O)[C@H]6O)[C@@](C)(CO)[C@@H]5CC[C@]43C)[C@@H]2C1
inhibition at 50 µM (Leishmania mexicana [1]): ≥ 95% | EC50 (Leishmania mexicana [2]): > 50 µM

CC1(C)CC[C@]2(NC(=O)NCCN3CCCC3)CC[C@]3(C)C(=CC[C@@H]4[C@@]5(C)CC[C@@H]6OC(C)(C)OC[C@@]6(C)[C@@H]5CC[C@]43C)[C@@H]2C1
inhibition at 50 µM (Leishmania mexicana [1]): ≥ 95% | EC50 (Leishmania mexicana [2]): > 50 µM

CC1(C)CC[C@]2(NC(=O)NCCCn3ccnc3)CC[C@]3(C)C(=CC[C@@H]4[C@@]5(C)CC[C@@H]6OC(C)(C)OC[C@@]6(C)[C@@H]5CC[C@]43C)[C@@H]2C1
inhibition at 50 µM (Leishmania mexicana [1]): ≥ 95% | EC50 (Leishmania mexicana [2]): 37.6 µM

CC1(C)CC[C@]2(NC(=O)NCc3cccnc3)CC[C@]3(C)C(=CC[C@@H]4[C@@]5(C)CC[C@@H]6OC(C)(C)OC[C@@]6(C)[C@@H]5CC[C@]43C)[C@@H]2C1
inhibition at 50 µM (Leishmania mexicana [1]): ≥ 95% | EC50 (Leishmania mexicana [2]): 17.5 µM

CCOC(=O)[C@]12CCC(C)(C)C[C@H]1C1=CC[C@@H]3[C@@]4(C)CC[C@H](O)[C@@](C)(CO)[C@@H]4CC[C@@]3(C)[C@]1(C)CC2
inhibition at 50 µM (Leishmania mexicana [1]): ≥ 95% | EC50 (Leishmania mexicana [2]): > 50 µM

CC1(C)CC[C@]2(C(=O)O)CC[C@]3(C)C(=CC[C@@H]4[C@@]5(C)CC[C@@H]6O[C@H](C[C@H]7O[C@H](CO)[C@H](O)[C@H](O)[C@H]7O)OC[C@@]6(C)[C@@H]5CC[C@]43C)[C@@H]2C1
inhibition at 50 µM (Leishmania mexicana [1]): ≥ 95% | EC50 (Leishmania mexicana [2]): 21.7 µM

CC1(C)CC[C@]2(CO)CC[C@]3(C)C(=CC[C@@H]4[C@@]5(C)CC[C@@H]6O[C@H]([C@H](O)[C@@H](O)[C@@H](O)CO)OC[C@@]6(C)[C@@H]5CC[C@]43C)[C@@H]2C1
inhibition at 50 µM (Leishmania mexicana [1]): ≥ 95%

C=CCOC(=O)[C@]12CCC(C)(C)C[C@H]1C1=CC[C@@H]3[C@@]4(C)CC[C@H](O)[C@@](C)(CO)[C@@H]4CC[C@@]3(C)[C@]1(C)CC2
inhibition at 50 µM (Leishmania mexicana [1]): ≥ 95% | EC50 (Leishmania mexicana [2]): 22.7 µM

CCCOC(=O)[C@]12CCC(C)(C)C[C@H]1C1=CC[C@@H]3[C@@]4(C)CC[C@H](O)[C@@](C)(CO)[C@@H]4CC[C@@]3(C)[C@]1(C)CC2
inhibition at 50 µM (Leishmania mexicana [1]): ≥ 95% | EC50 (Leishmania mexicana [2]): 43.6 µM

CC1(C)CC[C@]2(C(=O)OCC(=O)c3ccccc3)CC[C@]3(C)C(=CC[C@@H]4[C@@]5(C)CC[C@H](O)[C@@](C)(CO)[C@@H]5CC[C@]43C)[C@@H]2C1
inhibition at 50 µM (Leishmania mexicana [1]): ≥ 95% | EC50 (Leishmania mexicana [2]): 45.9 µM

COC(=O)[C@]12CCC(C)(C)C[C@H]1C1=CC[C@@H]3[C@@]4(C)CC[C@@H]5O[C@H](CC6O[C@H]([C@H](C)O)[C@@H](O)[C@@H]6O)OC[C@@]5(C)[C@@H]4CC[C@@]3(C)[C@]1(C)CC2 (stereo partly specified)
inhibition at 50 µM (Leishmania mexicana [1]): ≥ 95% | EC50 (Leishmania mexicana [2]): > 50 µM

C[C@H]1O[C@H](C[C@@H]2OC[C@@]3(C)[C@@H]4CC[C@]5(C)[C@H](CC=C6[C@@H]7CC(C)(C)CC[C@]7(C(=O)O)CC[C@]65C)[C@@]4(C)CC[C@@H]3O2)[C@H](O)[C@@H](O)[C@@H]1O
inhibition at 50 µM (Leishmania mexicana [1]): ≥ 95% | EC50 (Leishmania mexicana [2]): > 50 µM

CN(C[C@H](O)[C@@H](O)[C@H](O)[C@H](O)CO)C(=O)N[C@]12CCC(C)(C)C[C@H]1C1=CC[C@@H]3[C@@]4(C)CC[C@@H]5OC(C)(C)OC[C@@]5(C)[C@@H]4CC[C@@]3(C)[C@]1(C)CC2
inhibition at 50 µM (Leishmania mexicana [1]): ≥ 95% | EC50 (Leishmania mexicana [2]): 19.9 µM

C[C@@H]1O[C@@H](C[C@@H]2OC[C@@]3(C)[C@@H]4CC[C@]5(C)[C@H](CC=C6[C@@H]7CC(C)(C)CC[C@]7(C(=O)O)CC[C@]65C)[C@@]4(C)CC[C@@H]3O2)[C@@H](O)[C@H](O)[C@@H]1O
inhibition at 50 µM (Leishmania mexicana [1]): ≥ 95% | EC50 (Leishmania mexicana [2]): 19.4 µM

CC1(C)CC[C@]2(C(=O)OCN3C(=O)c4ccccc4C3=O)CC[C@]3(C)C(=CC[C@@H]4[C@@]5(C)CC[C@H](O)[C@@](C)(CO)[C@@H]5CC[C@]43C)[C@@H]2C1
inhibition at 50 µM (Leishmania mexicana [1]): ≥ 95% | EC50 (Leishmania mexicana [2]): 17.8 µM

CC1(C)CC[C@]2(NC(=O)N3CCC[C@H]3CN3CCCC3)CC[C@]3(C)C(=CC[C@@H]4[C@@]5(C)CC[C@@H]6OC(C)(C)OC[C@@]6(C)[C@@H]5CC[C@]43C)[C@@H]2C1
inhibition at 50 µM (Leishmania mexicana [1]): ≥ 95% | EC50 (Leishmania mexicana [2]): > 50 µM

CCOCc1ccc(C2OC[C@@]3(C)[C@@H]4CC[C@]5(C)[C@H](CC=C6[C@@H]7CC(C)(C)CC[C@]7(C(=O)O)CC[C@]65C)[C@@]4(C)CC[C@@H]3O2)o1 (stereo partly specified)
inhibition at 50 µM (Leishmania mexicana [1]): ≥ 95% | EC50 (Leishmania mexicana [2]): 19.2 µM

CC1(C)CC[C@]2(NC(=O)N3CCCNCC3)CC[C@]3(C)C(=CC[C@@H]4[C@@]5(C)CC[C@@H]6OC(C)(C)OC[C@@]6(C)[C@@H]5CC[C@]43C)[C@@H]2C1
inhibition at 50 µM (Leishmania mexicana [1]): ≥ 95% | EC50 (Leishmania mexicana [2]): > 50 µM

C[C@H](O)[C@H](O)[C@@H](O)[C@@H](O)[C@@H]1OC[C@@]2(C)[C@@H]3CC[C@]4(C)[C@H](CC=C5[C@@H]6CC(C)(C)CC[C@]6(C(=O)O)CC[C@]54C)[C@@]3(C)CC[C@@H]2O1
inhibition at 50 µM (Leishmania mexicana [1]): ≥ 95% | EC50 (Leishmania mexicana [2]): 21.2 µM

C[C@H](O)[C@H](O)[C@@H](O)[C@@H](O)[C@@H]1OC[C@@]2(C)[C@@H]3CC[C@]4(C)[C@H](CC=C5[C@@H]6CC(C)(C)CC[C@]6(CO)CC[C@]54C)[C@@]3(C)CC[C@@H]2O1
inhibition at 50 µM (Leishmania mexicana [1]): ≥ 95% | EC50 (Leishmania mexicana [2]): 26.9 µM

CC(=O)N1CCN(C(=O)N[C@]23CCC(C)(C)C[C@H]2C2=CC[C@@H]4[C@@]5(C)CC[C@@H]6OC(C)(C)OC[C@@]6(C)[C@@H]5CC[C@@]4(C)[C@]2(C)CC3)CC1
inhibition at 50 µM (Leishmania mexicana [1]): ≥ 95% | EC50 (Leishmania mexicana [2]): 26.4 µM

CC1(C)CC[C@]2(NC(=O)NCCN)CC[C@]3(C)C(=CC[C@@H]4[C@@]5(C)CC[C@@H]6OC(C)(C)OC[C@@]6(C)[C@@H]5CC[C@]43C)[C@@H]2C1
inhibition at 50 µM (Leishmania mexicana [1]): ≥ 95% | EC50 (Leishmania mexicana [2]): > 50 µM

CC1(C)CC[C@]2(CO)CC[C@]3(C)C(=CC[C@@H]4[C@@]5(C)CC[C@@H]6O[C@H]([C@H](O)[C@@H](O)[C@H](O)CO)OC[C@@]6(C)[C@@H]5CC[C@]43C)[C@@H]2C1
inhibition at 50 µM (Leishmania mexicana [1]): ≥ 95% | EC50 (Leishmania mexicana [2]): > 50 µM

CCOP(=O)(OCC)OC[C@@]1(C)[C@@H]2CC[C@]3(C)[C@H](CC=C4[C@@H]5CC(C)(C)CC[C@]5(NC(=O)N5CCOCC5)CC[C@]43C)[C@@]2(C)CC[C@@H]1O
inhibition at 50 µM (Leishmania mexicana [1]): ≥ 95% | EC50 (Leishmania mexicana [2]): 19.3 µM

CC1(C)CC[C@]2(NC(=O)O)CC[C@]3(C)C(=CC[C@@H]4[C@@]5(C)CC[C@@H]6O[C@H](C[C@H]7O[C@H](CO)[C@@H](O)[C@H](O)[C@@H]7O)OC[C@@]6(C)[C@@H]5CC[C@]43C)[C@@H]2C1
inhibition at 50 µM (Leishmania mexicana [1]): ≥ 95% | EC50 (Leishmania mexicana [2]): > 50 µM

CC(=O)OC[C@@]1(C)[C@@H]2CC[C@]3(C)[C@H](CC=C4[C@@H]5CC(C)(C)CC[C@]5(NC(=O)N5CCN(C)CC5)CC[C@]43C)[C@@]2(C)CC[C@@H]1O[C@@H]1OC[C@H](OC(C)=O)[C@H](OC(C)=O)[C@H]1O[C@@H]1O[C@@H](C)[C@H](OC(C)=O)[C@@H](OC(C)=O)[C@H]1OC(C)=O
inhibition at 50 µM (Leishmania mexicana [1]): ≥ 95% | EC50 (Leishmania mexicana [2]): 19.9 µM

CC1(C)CC[C@]2(NC(=O)N[C@H]3C(O)O[C@H](CO)[C@@H](O)[C@@H]3O)CC[C@]3(C)C(=CC[C@@H]4[C@@]5(C)CC[C@@H]6OC(C)(C)OC[C@@]6(C)[C@@H]5CC[C@]43C)[C@@H]2C1 (stereo partly specified)
inhibition at 50 µM (Leishmania mexicana [1]): ≥ 95% | EC50 (Leishmania mexicana [2]): > 50 µM

CC1(C)CC[C@]2(CO)CC[C@]3(C)C(=CC[C@@H]4[C@@]5(C)CC[C@@H]6O[C@H]([C@H](O)[C@@H](O)[C@H](O)[C@H](O)CO)OC[C@@]6(C)[C@@H]5CC[C@]43C)[C@@H]2C1
inhibition at 50 µM (Leishmania mexicana [1]): ≥ 95% | EC50 (Leishmania mexicana [2]): > 50 µM

CC1(C)CC[C@]2(NC(=O)N3CCC[C@H]3CO)CC[C@]3(C)C(=CC[C@@H]4[C@@]5(C)CC[C@@H]6OC(C)(C)OC[C@@]6(C)[C@@H]5CC[C@]43C)[C@@H]2C1
inhibition at 50 µM (Leishmania mexicana [1]): ≥ 95% | EC50 (Leishmania mexicana [2]): 26.2 µM

COC(=O)[C@H](Cc1c[nH]cn1)NC(=O)N[C@]12CCC(C)(C)C[C@H]1C1=CC[C@@H]3[C@@]4(C)CC[C@@H]5OC(C)(C)OC[C@@]5(C)[C@@H]4CC[C@@]3(C)[C@]1(C)CC2
inhibition at 50 µM (Leishmania mexicana [1]): ≥ 95% | EC50 (Leishmania mexicana [2]): 20.9 µM

CC1(C)CC[C@]2(NC(=O)N3CCC[C@H]3C(=O)NCCCn3ccnc3)CC[C@]3(C)C(=CC[C@@H]4[C@@]5(C)CC[C@@H]6OC(C)(C)OC[C@@]6(C)[C@@H]5CC[C@]43C)[C@@H]2C1
inhibition at 50 µM (Leishmania mexicana [1]): ≥ 95% | EC50 (Leishmania mexicana [2]): 20.2 µM

CN1CCN(C(=O)[C@@H]2CCCN2C(=O)N[C@]23CCC(C)(C)C[C@H]2C2=CC[C@@H]4[C@@]5(C)CC[C@@H]6OC(C)(C)OC[C@@]6(C)[C@@H]5CC[C@@]4(C)[C@]2(C)CC3)CC1
inhibition at 50 µM (Leishmania mexicana [1]): ≥ 95% | EC50 (Leishmania mexicana [2]): 32.4 µM
